# Compound activity as filed in PubChem.
# Sampled rows, rich in hits. Any-hit rate of the full collection: about 9.4%.
# Beta apoptosis – blocks beta cell apoptosis; INS-1E cytokine-induced death, ATP luminescence, 48 h; percent of positive-control rescue, neutral wells zero; protection from apoptosis, % (test concentration not listed); 300,000 compounds, 0.8% hits; AID 435005;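 active = Every replicate reaches about 75%, or at least half do and their mean reaches it too, limit read from the data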;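 note: 0% = cytokine-treated negative control wells and 100% = positive control rescue; higher means more ATP so stronger rescue from cytokine killing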
# CSC inhib – cancer stem cell inhibition | cancer stem cell-like cells viability, luminescence | inhibition, % at 7.5 µM | 300,000 compounds, 1.1% hits; in the data active = inhibition above about 75%; tested in HMLE shEcad cells
# Lmaj promast – inhibitors of Leishmania major promastigote growth | Leishmania major promastigotes, resazurin fluorescence viability | inhibition, % at 10 µM | 200,000 compounds, 9% hits | AID 1063; in the data active = inhibition above about 50%;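 note: promastigotes grown with compound for 44 hours at 28 °C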
# T cruzi repl – T. cruzi replication inhibition; 300,000 compounds, 1.4% hits; inhibition, % (no concentration beside the values); T. cruzi beta-gal in NIH3T3, luminescence, 90 h;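 active = mean inhibition across valid replicates above about 55%, limit read from the data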;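 note: signal also drops with host cell toxicity which is not excluded here; 0% = plate median of DMSO wells and 100% = zero luminescence signal; higher percent means less beta-gal luminescence so fewer parasites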
#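 Assay system: NIH/3T3 fibroblasts plus reporter T. cruzi. Amount: NIH/3T3 cells, 5,000 per well. Buffer or medium: DMEM, 2% fetal bovine serum. Doses: compound pinned at 50 nL/well, DMSO. Schedule: ≥90 h infection period, 3 h prior cell attachment. Signal: luminescent β-galactosidase signal after 60 min lysis. Read-out: parasite load inhibition, %.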
# SKKanGAS inh – SKKanGAS growth inhibition; S. pyogenes SKKanGAS, kanamycin growth, BacTiter-Glo, 6 h; inhibition, % at 7.5 µM; 300,000 compounds, 1.3% hits; AID 1662;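 active = mean replicate score, as percent of positive control median, at least 50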;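 note: strain carries kanamycin resistance gene driven by streptokinase promoter and grows in 40 µg/ml kanamycin; loss of luminescence reflects streptokinase promoter inhibition or plain growth inhibition; 0% = median of DMSO wells and 100% = positive control at its reference dose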
# Mdm2 MdmX PPI – human Mdm2/MdmX binding inhibition. O15151+Q00987. SaOS-2 split-luciferase Mdm2/MdmX complementation, luminescence. inhibition, % at 8 µM. 330,000 compounds, 3% hits. AID 485346;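 active = inhibition of at least 50% at 8 µM in the primary screen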
# Target sequence (O15151 whole entry, looked up): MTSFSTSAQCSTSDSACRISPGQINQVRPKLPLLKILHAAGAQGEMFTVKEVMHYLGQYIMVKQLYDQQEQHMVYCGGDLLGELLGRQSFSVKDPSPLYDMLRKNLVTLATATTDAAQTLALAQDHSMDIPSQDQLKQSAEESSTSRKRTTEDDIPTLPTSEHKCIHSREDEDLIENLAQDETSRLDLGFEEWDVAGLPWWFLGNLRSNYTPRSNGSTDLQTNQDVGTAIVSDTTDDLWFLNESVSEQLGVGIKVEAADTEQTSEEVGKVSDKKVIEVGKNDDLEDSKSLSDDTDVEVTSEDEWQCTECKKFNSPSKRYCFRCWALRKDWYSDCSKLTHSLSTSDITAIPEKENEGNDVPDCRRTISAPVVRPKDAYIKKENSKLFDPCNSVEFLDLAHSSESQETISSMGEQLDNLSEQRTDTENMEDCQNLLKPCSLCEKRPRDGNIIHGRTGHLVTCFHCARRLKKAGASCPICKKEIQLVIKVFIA
# Target sequence (Q00987 whole entry, looked up): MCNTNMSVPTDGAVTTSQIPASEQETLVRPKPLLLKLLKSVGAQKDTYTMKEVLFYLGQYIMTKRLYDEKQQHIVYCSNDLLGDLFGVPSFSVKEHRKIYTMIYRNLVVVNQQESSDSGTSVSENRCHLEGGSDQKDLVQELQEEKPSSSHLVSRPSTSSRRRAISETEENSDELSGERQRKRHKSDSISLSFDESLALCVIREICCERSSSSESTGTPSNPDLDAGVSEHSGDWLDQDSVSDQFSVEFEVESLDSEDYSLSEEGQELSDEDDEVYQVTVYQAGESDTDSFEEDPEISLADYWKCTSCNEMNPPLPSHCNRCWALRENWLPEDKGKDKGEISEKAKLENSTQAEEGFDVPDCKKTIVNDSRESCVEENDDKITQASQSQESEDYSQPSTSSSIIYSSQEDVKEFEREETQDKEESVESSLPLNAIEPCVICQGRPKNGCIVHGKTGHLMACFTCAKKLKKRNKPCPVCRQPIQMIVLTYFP
# Mdm2 MdmX conf – confirmation of human Mdm2/MdmX interaction inhibitors; shares compounds with Mdm2 MdmX PPI; Mdm2-MdmX binding, luminescent assay; inhibition, % at 8 µM; 10,000 compounds, 55% hits; in the data active = inhibition above about 40%
# FLuc counter – full-length luciferase inhibition in Mdm2/MdmX counter-screen; shares compounds with Mdm2 MdmX PPI; SaOS-2 full-length luciferase counterscreen, luminescence; inhibition, % at 8 µM; 6,200 compounds, 77% hits;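 active = mean inhibition at 8 µM reaching about 37%, which flags the compound as non-specific, limit read from the data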;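 note: p53-null SaOS-2 cells with luciferase driven by a doxycycline-inducible promoter; compound on cells about two nights before reading with doxycycline added after day one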
# Starred values were filed as active, the others as inactive; nt = no result given.
SMILES,Beta apoptosis,CSC inhib,Lmaj promast,T cruzi repl,SKKanGAS inh,Mdm2 MdmX PPI,Mdm2 MdmX conf,FLuc counter
NC(=O)CC(NC(=O)Cc1ccc(Br)cc1)c1ccc(N2CCN(c3ccc(F)cc3)CC2)c([N+](=O)[O-])c1 (centres undefined),-23.5,38.3,nt,-10.0,24.7,45.0,nt,nt
CCOC(=O)c1ccc(-c2ccc(C3Nc4ccccc4C(=O)N3O)o2)cc1 (centres undefined),6.7,-3.9,98.5*,16.4,13.7,72.4*,62.5*,58.0*
S=C(Nc1ccccc1Cl)N1CCCCCC1,1.0,-4.0,-6.4,0.6,-3.9,-18.1,nt,nt
COc1ccccc1/C=N/N1C(=O)C(CC(=O)Nc2ccc([N+](=O)[O-])cc2OC)SC1=Nc1cccc(C)c1C (centres undefined),2.6,54.8,25.2,41.0,21.4,64.5*,46.9*,77.9*
Cc1ccc(OCC(=O)Nc2cc(C(=O)O)cc(C(=O)O)c2)cc1C,-7.4,-5.8,-5.6,-8.6,4.5,-31.0,nt,nt
Cc1ccc(Nc2nc3c(c(=O)[nH]2)CCCC3)cc1,5.9,3.1,12.9,-6.7,-11.7,-36.2,nt,nt
CCCOc1ccccc1N/C(=N/c1nc(C)cc(C)n1)NC(=O)COc1ccc(OC)cc1,24.4,27.6,97.5*,35.1,29.2,56.5*,18.9,nt
Cc1ccc(COc2cccc(/C=N/NC(=O)c3nnn(-c4nonc4N)c3C)c2)cc1,12.7,38.4,nt,-5.4,5.6,56.3*,-12.7,nt
COC(=O)c1sccc1NC(=O)/C=C/c1ccc(Cl)cc1Cl,0.5,12.2,-6.9,14.3,-4.2,56.4*,-51.7,nt
Cc1ccc(S(=O)(=O)NC2CCSC2=O)cc1C (centres undefined),10.9,-4.8,nt,nt,nt,-17.7,nt,nt
Cc1ccc(C(=O)c2cc([N+](=O)[O-])ccc2N2CCOCC2)c(C)c1,23.6,56.7,18.6,29.2,4.1,67.0*,57.8*,97.1*
CC(C)(C)c1ccc(CN2C3=NCCCN3c3ccccc32)cc1,40.6,31.4,100.5*,68.7*,-2.9,68.8*,32.6,61.3*
Cc1ccc(CNn2cn[nH]c2=S)cc1,-13.3,-7.4,nt,-9.6,-11.3,4.6,nt,nt
COc1cc(C(=O)O/N=C(\N)c2ccc([N+](=O)[O-])cc2)cc(OC)c1OC,11.4,-3.3,55.7*,13.5,-2.6,75.0*,35.5,95.0*
C=CCn1c(=O)c(C(=O)Nc2cccnc2)c(O)c2ccccc21,-1.5,30.1,-3.8,-8.3,5.6,68.5*,2.8,nt
COC(=O)C(C(=O)Nc1ccc(OC)cc1)C1CCCCCC1 (centres undefined),4.9,3.7,-0.3,-2.3,1.5,55.6*,40.5*,65.5*
Cc1cc(C)nc(N2C(=O)CC(C(=O)O)NC2=NCCc2c[nH]c3ccccc23)n1 (centres undefined),0.6,-8.6,-10.6,-10.4,12.3,3.5,nt,nt
CCOC(=O)N1CCN(C(=O)c2cc(-c3ccc(OCC)cc3)nc3ccccc23)CC1,10.7,nt,22.6,-16.8,7.6,19.4,nt,nt
CC(=O)c1ccc(S(=O)(=O)N2CCN(C)CC2)cc1,-6.2,6.0,-9.6,-20.7,-10.2,-4.1,nt,nt
Cc1cc(C(=O)COC(=O)c2ccco2)c(C)n1Cc1ccco1,-2.7,-12.7,14.7,8.0,-8.0,63.5*,82.0*,98.2*
Cc1ccsc1/C=N/Nc1ccc(F)cc1F,1.8,48.7,nt,13.1,9.5,-43.9,nt,nt
CC(=O)N1CCOc2ccc(S(=O)(=O)N3CCC(C)CC3)cc21,-2.9,-6.3,nt,-9.1,-1.6,7.4,nt,nt
COC(=O)c1c(C)oc2ccc(N(C(=O)Oc3ccccc3)S(=O)(=O)c3ccc(Cl)c([N+](=O)[O-])c3)cc12,0.1,62.8,-0.9,25.5,16.6,96.3*,-12.1,nt
COc1ccc2c(c1)c(C(=O)O)c(C)n2-c1ccccc1,-3.6,-8.2,nt,13.5,4.6,7.3,nt,nt
O=C(Nc1nnc(-c2ccc3c(c2)CCCC3)o1)c1ccc(Cl)cc1Cl,-2.8,68.0,-2.5,-3.1,96.0*,50.6*,24.6,nt
